For test [1], the system named is HCC827. The test can be described thus: Induction of apoptosis in human HCC827 cells assessed as early apoptotic cells at 1000 nM after 48 hrs by Annexin V-FITC/PI staining based flow cytometry (reference value: 2.83%). The format is functional.
For test [2], the system named is NCI-H1975. The test can be described thus: Induction of apoptosis in human NCI-H1975 cells assessed as viable cells at 1000 nM after 48 hrs by Annexin V-FITC/PI staining based flow cytometry (reference value: 93.7%). The settings on record: NCI-H1975, 48 h, read-out: Activity. The format is functional. In general terms: A flow cytometer gives signals particle by particle.

The subject of test [3] is HCC827. The test can be described thus: Induction of apoptosis in human HCC827 cells assessed as viable cells at 1000 nM after 48 hrs by Annexin V-FITC/PI staining based flow cytometry (reference value: 94.6%). The format is functional. The settings on record: HCC827, 48 h, read-out: Activity.
Test [4] relates to A-431. The test can be described thus: Induction of apoptosis in human A431 cells assessed as early apoptotic cells at 1000 nM after 48 hrs by Annexin V-FITC/PI staining based flow cytometry (reference value: 3.40%). The format is functional.
In test [5] the test system is A-431. The test can be described thus: Antiproliferative activity against human A431 cells after 72 hrs by MTT assay. The format is functional, cell-based. Conditions: A-431, 72 h. The method, boiled down:
(§1)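 Cells seeded at 3000/well in growth medium with 10% FBS and left overnight. Treated in triplicate for 72 h at nine concentrations (0.458 to 30,000 nM), with DMSO-only controls. MTT (5 mg/mL) added for the last 4 h, formazan dissolved in DMSO, absorbance read at 490 nm. IC50 from non-linear sigmoidal dose-response fit.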
(Formazan colour is commonly taken as a measure of viable cells.)

Test [6] has as its system NCI-H3255. In words: Induction of apoptosis in human H3255 cells assessed as necrotic cells at 1000 nM after 48 hrs by Annexin V-FITC/PI staining based flow cytometry (reference value: 7.06%). The format is functional.
For test [7], the system named is NCI-H3255. In words: Induction of apoptosis in human H3255 cells assessed as late apoptotic cells at 1000 nM after 48 hrs by Annexin V-FITC/PI staining based flow cytometry (reference value: 1.77%). The format is functional.
The subject of test [8] is A-431. The test can be described thus: Induction of apoptosis in human A431 cells assessed as late apoptotic cells at 1000 nM after 48 hrs by Annexin V-FITC/PI staining based flow cytometry (reference value: 2.11%). The format is functional.
Test [9] deals with NCI-H1975. In words: Induction of apoptosis in human NCI-H1975 cells assessed as early apoptotic cells at 1000 nM after 48 hrs by Annexin V-FITC/PI staining based flow cytometry (reference value: 2.07%). The format is functional.
In test [10] the test system is HCC827. The test can be described thus: Induction of apoptosis in human HCC827 cells assessed as late apoptotic cells at 1000 nM after 48 hrs by Annexin V-FITC/PI staining based flow cytometry (reference value: 1.15%). The format is functional.
For test [11], the system named is NCI-H1975. The test can be described thus: Cell cycle arrest in human NCI-H1975 cells assessed as accumulation at G2/M phase at 500 nM after 24 hrs by propidium iodide staining based flow cytometry. The format is functional. The method, boiled down:
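H1975 cells (2×10^5) seeded in 6-well plates overnight, then given fresh growth medium with drug (50–500 nM range; reference drug 500 nM) or 1‰ DMSO control for 24 h; cells collected with medium, washed in cold PBS, fixed in 70% cold ethanol at –20 °C overnight, stained with PI/RNase buffer, analysed by flow cytometry; triplicates, mean ± SEM.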

In test [12] the test system is HCC827. The test can be described thus: Induction of apoptosis in human HCC827 cells assessed as necrotic cells at 1000 nM after 48 hrs by Annexin V-FITC/PI staining based flow cytometry (reference value: 1.41%). The format is functional.
Test [13] relates to NCI-H3255. The test can be described thus: Antiproliferative activity against human H3255 cells after 72 hrs by MTT assay. The format is functional, cell-based. The settings on record: NCI-H3255, 72 h. The method, boiled down:
as §1

In test [14] the test system is PC-9. In words: Antiproliferative activity against human PC9 cells after 72 hrs by MTT assay. The format is functional, cell-based. The settings on record: PC-9, 72 h. In a few lines:
as §1

Test [15] concerns A-431. The test can be described thus: Induction of apoptosis in human A431 cells assessed as viable cells at 1000 nM after 48 hrs by Annexin V-FITC/PI staining based flow cytometry (reference value: 90.3%). Conditions: A-431, 48 h, read-out: Activity. The format is functional.
For test [16], the system named is NCI-H3255. In words: Induction of apoptosis in human H3255 cells assessed as viable cells at 1000 nM after 48 hrs by Annexin V-FITC/PI staining based flow cytometry (reference value: 87.9%). The settings on record: NCI-H3255, 48 h, read-out: Activity. The format is functional.
The test system of test [17] is NCI-H1975. The test can be described thus: Induction of apoptosis in human NCI-H1975 cells assessed as late apoptotic cells at 1000 nM after 48 hrs by Annexin V-FITC/PI staining based flow cytometry (reference value: 1.91%). The format is functional.
The test system of test [18] is NCI-H1975. In words: Antiproliferative activity against human NCI-H1975 cells after 72 hrs by MTT assay. The format is functional, cell-based. Conditions: NCI-H1975, 72 h. In a few lines:
as §1

Test [19] relates to BEAS-2B. In words: Cytotoxicity against human BEAS2B cells after 72 hrs by MTT assay. The format is cell-based. In a few lines:
as §1

Test [20] deals with NCI-H3255. The test can be described thus: Induction of apoptosis in human H3255 cells assessed as early apoptotic cells at 1000 nM after 48 hrs by Annexin V-FITC/PI staining based flow cytometry (reference value: 3.22%). The format is functional.
The subject of test [21] is HCC827. In words: Antiproliferative activity against human HCC827 cells after 72 hrs by MTT assay. The format is functional, cell-based. Conditions: HCC827, 72 h. In a few lines:
as §1

In test [22] the test system is NCI-H1975. In words: Induction of apoptosis in human NCI-H1975 cells assessed as necrotic cells at 1000 nM after 48 hrs by Annexin V-FITC/PI staining based flow cytometry (reference value: 2.31%). The format is functional.
Test [23] has as its system A-431. In words: Induction of apoptosis in human A431 cells assessed as necrotic cells at 1000 nM after 48 hrs by Annexin V-FITC/PI staining based flow cytometry (reference value: 4.16%). The format is functional.

Calls of active or inactive are those of the source. No cut-off for these calls is given here.

For orientation: IC50 means the concentration needed to halve the response being measured. Low values mean greater potency, high ones weaker potency.

As for `COc1cc2ncnc(Nc3cccc(Cl)c3F)c2cc1OC(=O)N1CCN(C)C[C@H]1C` [AZD-3759], the Activity in test [1] was 6.11%; in test [4], 7.35%; in [6], 6.05%; in test [7], 1.71%; in [8], 2.88%; in [9], 9.95%. For the same molecule, the Activity stood at 12.8% in test [10]; 2.77% in test [12]; 5.39% in test [17]; 8.51% in [20]; 2.65% in test [22]; 1.17% in test [23]. Also, the viability at 1 µM came to 82% in test [2], 78.4% in test [3], 88.6% in test [15] and 83.7% in test [16]. Also, the IC50 in test [5] stood at 3500 nM; in test [13], 90 nM; in test [14], 50 nM; in test [18] it was 24200 nM; in [19] it was 18700 nM; in test [21], 30 nM. In test [11], the outcome was inactive.

These data come from ChEMBL document CHEMBL4265907, “Design, synthesis and pharmacological evaluation of N4,N6-disubstituted pyrimidine-4,6-diamine derivatives as potent EGFR inhibitors in non-small cell lung cancer” (Eur J Med Chem, 2018).
